Source: article PMC5592695 (Journal of medicinal chemistry, 2016)

Experiments:
[1] = tested on: R4A antibody binding to murine glomeruli; assay: Kidney glomeruli R4A binding assay; set-up: species or system mouse; details: R4A 20 µg/mL preincubated with compound at 50 µM
Procedure, shortened: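 Glomeruli isolated from mice and adhered to glass slides. R4A was preincubated with test compound for 1 h at 37 °C, then applied to the glomeruli for 1 h at room temperature. Slides were washed with PBS. Bound antibody was detected with FITC-conjugated anti-mouse IgG and imaged by fluorescence microscopy.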

[2] = tested on: R4A monoclonal antibody (anti-dsDNA) binding to DWEYS peptide; assay: Competitive inhibition ELISA: R4A antibody binding to DWEYS-coated plates; set-up: species or system mouse
Procedure, shortened: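 D-DWEYS peptide at 20 µg/mL in PBS pH 7.2 coated overnight at 37 °C, uncovered; blocked with 3% BSA/PBS 1 h at 37 °C. R4A (20 µg/mL) preincubated with test compound at varying concentrations 1 h at 37 °C, then added to washed wells 1 h at 37 °C. AP-goat anti-mouse IgG 1:1000, 1 h RT; pNPP substrate 30–60 min; absorbance at 405 nm.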

[3] = Preliminary pharmacokinetics after intravenous or oral dosing; type: in vivo; details: iv 1 mg/kg or oral gavage 10 mg/kg, male CD-1 mice
[4] = tested on: NZB/W F1 mice (SLE model); assay: NZB/W F1 lupus model efficacy testing; type: in vivo, mouse
Procedure, shortened: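 Female NZB/W F1 mice, randomised to groups (initially n = 10/group), dosed from 22 weeks of age, before severe proteinuria, with test compound or vehicle at 5 mg kg−1 day−1 as two daily ip injections (2.5 mL/kg each). Weekly body weight; proteinuria every 2 weeks; serum stored at −70 °C. Blinded kidney histology scored glomerular sclerosis, cellularity, crescents and interstitial inflammation.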

[5] = tested on: R4A antibody neurotoxicity in hippocampal neurons; assay: Neurotoxicity model: R4A injected into hippocampus, TUNEL staining; type: in vivo; details: R4A 20 µg/mL preincubated with 50 µM compound, injected into mouse hippocampus
Procedure, shortened: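 Male C57BL/6 mice (30–34 g) under 2.5% avertin ip received a 2 µL stereotaxic injection into the dorsal hippocampus (CA1) of R4A (20 µg/mL) preincubated with vehicle or test compound (50 µM).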

[6] = 5 mg/kg chronic dosing, NZB/W F1 mice, versus vehicle

Row | Compound | R4A binding to glomerular antigens [1] | Inhibition of R4A / anti-dsDNA antibody binding in ELISA (qualitative) [2] | Neurotoxic effect of R4A (TUNEL staining, neuronal apoptosis) [5] | other results
1 | Cc1c(O)cccc1C(=O)N[C@@H](CSc1ccccc1)[C@H](O)CN1C[C@H]2CCCC[C@H]2C[C@H]1C(=O)NC(C)(C)C [Compound 2, nelfinavir, reference compound] | diminished binding to glomerular antigens | dose-dependently inhibited the binding of anti-dsDNA antibodies to target antigens |  | 
2 | Cc1cccc(C)c1OCC(=O)N[C@@H](Cc1ccccc1)[C@@H](O)C[C@H](Cc1ccccc1)NC(=O)[C@H](C(C)C)N1CCCNC1=O [Compound 3, lopinavir] |  | dose-dependently inhibited the binding of anti-dsDNA antibodies to target antigens |  | 
3 | CC(C)(C)NC[C@@H]1CC2CCCCC2CN1C[C@@H](O)[C@H](Cc1ccccc1)NC[C@H](CCN)NCC1Nc2ccccc2CC1O (stereo partly drawn) [Compound 5, 2-{[3-Amino-1-({1-benzyl-3-[3-(tert-butylamino-methyl)-octahydro-isoquinolin-2-yl]-2-hydroxy-propylamino}-methyl)-propylamino]-methyl}-1,2,3,4-tetrahydro-quinolin-3-ol] | decreased the binding of R4A to kidney tissue |  | abrogated this neurotoxic effect | PK profile (comparative) [3]: exhibited the best PK profile; Tolerability in PK study [3]: well tolerated at the administered dose levels; Onset of disease ([4]; 5 mg kg−1 day−1 b.i.d. ip, NZB/W F1 mice): delayed onset of disease (26–36 weeks); Body weights versus vehicle ([4]; 5 mg kg−1 day−1 in two daily ip injections, female NZB/W F1 mice from 22 weeks of age): similar; Kidney histology [4, 6]: preserved histology; Mouse IgG staining (autoantibody deposition) in glomeruli [4, 6]: significantly less staining for mouse IgG; Serum anti-DWEYS reactivity ([4]; 5 mg/kg chronic dosing, NZB/W F1 mice, versus vehicle sera): higher anti-DWEYS reactivity; Combined kidney pathology score ([4]; blinded histopathology, 60 weeks, versus vehicle, p < 0.05): significantly lower standard combined pathology scores
4 | Cc1c(O)cccc1CN[C@@H](CSc1ccccc1)[C@H](O)CN1C[C@H]2CCCC[C@H]2C[C@H]1CNC(C)(C)C [Compound 6, 3-({3-[3-(tert-Butylaminomethyl)octahydroisoquinolin-2-yl]-2-hydroxy-1-phenylsulfanylmethylpropylamino}methyl)-2-methylphenol] | decreased the binding of R4A to kidney tissue |  | abrogated this neurotoxic effect | 
5 | CNCCCN[C@H](CN[C@@H](Cc1ccccc1)C[C@H](O)[C@H](Cc1ccccc1)NCCOc1c(C)cccc1C)C(C)C [Compound 7, 2-[2-(2,6-Dimethylphenoxy)ethylamino]-5-[3-methyl-2-(3-methylaminopropylamino)butylamino]-1,6-diphenylhexan-3-ol] | decreased the binding of R4A to kidney tissue |  |  | 
6 | saquinavir [Compound 1, reference compound] | diminished binding to glomerular antigens | dose-dependently inhibited the binding of anti-dsDNA antibodies to target antigens |  | 
